{"source": "ChEMBL document CHEMBL3407478", "about": "“Development of a series of aryl pyrimidine kynurenine monooxygenase inhibitors as potential therapeutic agents for the treatment of Huntington's disease” (J Med Chem, 2015)", "key": {"[1]": {"system": "Striatum", "test": "Dose normalized Cmax in Sprague-Dawley rat striatum at 10 mg equivalents/kg, po after 0.25 to 12 hrs", "type": "ADME, organism-based", "details": "in vivo", "outline": "(§1)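 Male Sprague-Dawley rats given a single oral dose of 10 mg equiv/kg as a 2 mg equiv/mL solution in 10% hydroxypropyl-β-cyclodextrin. Plasma, liver, kidney, cortex, striatum and CSF levels were measured from 0.25 to 12 h. Brain tissue was taken from nonperfused brains. CSF AUCN covers 0–8 h because the elimination phase was undefined.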"}, "[2]": {"system": "Plasma", "test": "Dose normalized Cmax in Sprague-Dawley rat plasma at 10 mg equivalents/kg, po after 0.25 to 12 hrs", "type": "ADME, organism-based", "details": "in vivo", "outline": "as §1"}, "[3]": {"test": "Tmax in Sprague-Dawley rat brain at 12 mg equivalents/kg, po", "type": "ADME, tissue-based", "outline": "(§2)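 Nonfasted male Sprague-Dawley rats (300−370 g). Single iv tail-vein dose of 6.2 mg equiv/kg (1.24 mg equiv/mL in DMSO:PEG400:water 10:40:50) or oral gavage of 12 mg equiv/kg (1.20 mg equiv/mL in 10% hydroxypropyl-β-cyclodextrin). Terminal bleeds under isoflurane (N = 3) at 0.083−24 h; heparin plasma; tissues snap-frozen.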"}, "[4]": {"system": "Kidney", "test": "Dose normalized Cmax in Sprague-Dawley rat kidney at 10 mg equivalents/kg, po after 0.25 to 12 hrs", "type": "ADME, organism-based", "details": "in vivo", "outline": "as §1"}, "[5]": {"test": "Half life at steady state in Sprague-Dawley rat plasma at 6.2 mg equivalents/kg, iv", "type": "ADME, cell-free"}, "[6]": {"test": "Fraction unbound in rat plasma", "type": "ADME, cell-free"}, "[7]": {"system": "Rattus norvegicus", "test": "Inhibition of KMO in po dosed Sprague-Dawley rat plasma assessed as elevation in kynurenine plasma level by […] analysis", "type": "functional, organism-based"}, "[8]": {"system": "Cortex", "test": "Dose normalized AUC (0 to infinity) in Sprague-Dawley rat cortex at 10 mg equivalents/kg, po after 0.25 to 12 hrs", "type": "ADME, organism-based", "details": "in vivo", "outline": "as §1"}, "[9]": {"system": "Plasma", "test": "Dose normalized AUC (0 to infinity) in Sprague-Dawley rat plasma at 12 mg equivalents/kg, po", "type": "ADME, cell-free"}, "[10]": {"test": "Permeability from basolateral to apical side in human Caco2 cells", "type": "ADME, cell-based", "details": "Caco-2, read-out: permeability"}, "[11]": {"system": "Rattus norvegicus", "test": "Inhibition of KMO in Sprague-Dawley rat striatum brain microdialysate assessed as time duration for elevation in kynurenine level at 10 mg/kg, po by […] analysis", "type": "functional", "outline": "(§3)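 Freely moving Sprague-Dawley rats given 10 mg/kg po, with a microdialysis probe implanted in the striatum. Dialysate was sampled over 0–240 min for free compound and for KYN, KYNA, AA and 3-HK, quantified by LC-MS/MS. Metabolite changes were compared with t = 0 min by 2-way ANOVA.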"}, "[12]": {"system": "Brain", "test": "Dose normalized Cmax in Sprague-Dawley rat brain at 12 mg equivalents/kg, po", "type": "ADME, tissue-based", "details": "in vivo"}, "[13]": {"test": "Aqueous solubility of the compound", "type": "physicochemical"}, "[14]": {"molecular_target": "Kynurenine 3-monooxygenase (Mus musculus, UniProt Q91WN4)", "sequence (Q91WN4 whole entry)": "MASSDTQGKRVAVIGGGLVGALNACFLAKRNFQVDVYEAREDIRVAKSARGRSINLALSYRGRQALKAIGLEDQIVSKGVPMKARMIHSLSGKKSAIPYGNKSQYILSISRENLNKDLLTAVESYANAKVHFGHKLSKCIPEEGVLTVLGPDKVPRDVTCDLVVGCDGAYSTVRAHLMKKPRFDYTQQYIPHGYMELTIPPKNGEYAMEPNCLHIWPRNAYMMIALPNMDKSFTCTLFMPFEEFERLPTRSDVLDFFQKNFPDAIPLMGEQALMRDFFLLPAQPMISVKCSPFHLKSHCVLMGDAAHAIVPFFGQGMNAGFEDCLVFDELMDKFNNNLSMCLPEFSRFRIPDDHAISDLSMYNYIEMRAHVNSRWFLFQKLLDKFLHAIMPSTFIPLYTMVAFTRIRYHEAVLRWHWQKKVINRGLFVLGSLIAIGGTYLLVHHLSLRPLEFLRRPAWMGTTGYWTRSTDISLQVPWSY", "test": "Inhibition of mouse KMO assessed as conversion of kynurenine to 3-hydroxykynurenine by LC-MS/MS analysis", "outline": "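Mitochondrial fractions from mouse or rat liver tissue used as KMO source. Conversion of kynurenine to 3-hydroxykynurenine quantified by LC-MS/MS; IC50 averaged from triplicate tests.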"}, "[15]": {"test": "Half life in Sprague-Dawley rat kidney at 10 mg equivalents/kg, po after 0.25 to 12 hrs", "type": "ADME, organism-based", "outline": "as §1"}, "[16]": {"test": "Half life in Sprague-Dawley rat brain at 12 mg equivalents/kg, po", "type": "ADME, tissue-based"}, "[17]": {"test": "AUC (0 to 240 mins) in Sprague-Dawley rat striatal extracellular fluid at 10 mg/kg, po by […] analysis", "type": "ADME, organism-based", "parameters": "time < 4 hr, dose 10 mg/kg, route oral", "outline": "as §3"}, "[18]": {"test": "Tmax in Sprague-Dawley rat plasma at 12 mg equivalents/kg, po", "type": "ADME, cell-free", "outline": "as §2"}, "[19]": {"test": "Clearance in Sprague-Dawley rat plasma at 6.2 mg equivalents/kg, iv", "type": "ADME, cell-free"}, "[20]": {"system": "Rattus norvegicus", "test": "Inhibition of KMO in po dosed Sprague-Dawley rat plasma assessed as reduction in quinolinic acid plasma level by LC-MS/MS analysis"}, "[21]": {"test": "Tmax in Sprague-Dawley rat cortex at 10 mg equivalents/kg, po after 0.25 to 12 hrs", "type": "ADME, organism-based", "outline": "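Fed male Sprague-Dawley rats given a single oral dose of 10 mg equiv/kg as 2 mg equiv/mL in 10% hydroxypropyl-β-cyclodextrin. Plasma, CSF, kidney, liver, and cortex and striatum from nonperfused brains sampled from 0.25 to 12 h.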"}, "[22]": {"system": "Plasma", "test": "Dose normalized Cmax in Sprague-Dawley rat plasma at 12 mg equivalents/kg, po after 1 hr", "type": "ADME, organism-based", "details": "in vivo"}, "[23]": {"system": "Brain", "test": "Dose normalized AUC (0 to infinity) in MDR1a knock out FVB/N mouse brain at 5 mg equivalents/kg, iv by LC-MS/MS analysis", "type": "ADME, organism-based", "details": "in vivo", "outline": "(§4)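 Male mice given a single 5 mg equiv/kg iv bolus: FVB wild type, Bcrp(−/−), Mdr1a/b(−/−) and Mdr1a/b(−/−)/Bcrp(−/−). Brain and plasma concentration–time profiles were used to derive dose-normalized AUC (0–infinity).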"}, "[24]": {"system": "Rattus norvegicus", "test": "Inhibition of KMO in Sprague-Dawley rat brain assessed as time duration for elevation in kynurenic acid plasma level at 10 mg/kg, po by […] analysis", "type": "functional"}, "[25]": {"system": "Rattus norvegicus", "test": "Inhibition of KMO in Sprague-Dawley rat plasma assessed as time duration for elevation in kynurenic acid plasma level at 10 mg/kg, po by […] analysis", "type": "functional", "outline": "(§5)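 Sprague-Dawley rats given a single 10 mg/kg oral dose. KYN, 3-HK, KYNA and AA were quantified in plasma by LC-MS/MS at multiple time points.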"}, "[26]": {"system": "Rattus norvegicus", "test": "Inhibition of KMO in Sprague-Dawley rat plasma assessed as time duration for elevation in anthranilic acid plasma level at 10 mg/kg, po by […] analysis", "type": "functional", "outline": "as §5"}, "[27]": {"system": "Brain", "test": "Dose normalized AUC (0 to infinity) in Sprague-Dawley rat brain at 12 mg equivalents/kg, po", "type": "ADME, tissue-based", "details": "in vivo"}, "[28]": {"test": "Half life in Sprague-Dawley rat striatum at 10 mg equivalents/kg, po after 0.25 to 12 hrs", "type": "ADME, organism-based", "outline": "as §1"}, "[29]": {"test": "Tmax in Sprague-Dawley rat brain at 6.2 mg equivalents/kg, iv", "type": "ADME, tissue-based", "outline": "as §2"}, "[30]": {"test": "Half life in Sprague-Dawley rat brain at 6.2 mg equivalents/kg, iv", "type": "ADME, tissue-based"}, "[31]": {"system": "Kidney", "test": "Dose normalized AUC (0 to infinity) in Sprague-Dawley rat kidney at 10 mg equivalents/kg, po after 0.25 to 12 hrs", "type": "ADME, organism-based", "details": "in vivo", "outline": "as §1"}, "[32]": {"system": "Plasma", "test": "Dose normalized AUC (0 to infinity) in BCRP and MDR1a knock out FVB/N mouse plasma at 5 mg equivalents/kg, iv by LC-MS/MS analysis", "type": "ADME, organism-based", "details": "in vivo", "outline": "as §4"}, "[33]": {"system": "Brain", "test": "Dose normalized Cmax in Sprague-Dawley rat brain at 6.2 mg equivalents/kg, iv", "type": "ADME, tissue-based", "details": "in vivo"}, "[34]": {"system": "Plasma", "test": "Dose normalized AUC (0 to infinity) in MDR1a knock out FVB/N mouse plasma at 5 mg equivalents/kg, iv by LC-MS/MS analysis", "type": "ADME, organism-based", "details": "in vivo", "outline": "as §4"}, "[35]": {"system": "Brain", "test": "Dose normalized AUC (0 to infinity) in wild-type FVB/N mouse brain at 5 mg equivalents/kg, iv by LC-MS/MS analysis", "type": "ADME, organism-based", "details": "in vivo", "outline": "as §4"}, "[36]": {"system": "Plasma", "test": "Dose normalized AUC (0 to infinity) in Sprague-Dawley rat plasma at 10 mg equivalents/kg, po after 0.25 to 12 hrs", "type": "ADME, organism-based", "details": "in vivo", "outline": "as §1"}, "[37]": {"test": "Half life in Sprague-Dawley rat plasma at 10 mg equivalents/kg, po after 0.25 to 12 hrs", "type": "ADME, organism-based", "outline": "as §1"}}}
{"smiles": "O=C(O)c1cc(-c2ccc(OC3CC3)c(Cl)c2)ncn1", "values": [{"measurement": "Cmax/dose", "setting": "[1]", "result": 0.047, "unit": "µM·kg/mg"}, {"measurement": "Cmax/dose", "setting": "[2]", "result": 2.6, "unit": "µM·kg/mg"}, {"measurement": "Tmax", "setting": "[3]", "result": 1, "unit": "h"}, {"measurement": "Cmax/dose", "setting": "[4]", "result": 26, "unit": "µM·kg/mg"}, {"measurement": "half-life", "setting": "[5]", "result": 1.8, "unit": "h"}, {"measurement": "fraction unbound", "setting": "[6]", "result": 0.05}, {"measurement": "inhibition", "setting": "[7]", "result": "Dose-dependent effect"}, {"measurement": "AUC/dose", "setting": "[8]", "result": 0.056, "unit": "µM·kg·h/mg"}, {"measurement": "AUC/dose", "setting": "[9]", "result": 7.6, "unit": "µM·kg·h/mg"}, {"measurement": "Papp B→A", "setting": "[10]", "result": 30.4, "unit": "×10⁻⁶ cm/s"}, {"measurement": "Time", "setting": "[11]", "result": 40, "unit": "min"}, {"measurement": "Cmax/dose", "setting": "[12]", "result": 0.035, "unit": "µM·kg/mg"}, {"measurement": "solubility", "setting": "[13]", "result": "> 1000", "unit": "µg/mL"}, {"measurement": "IC50", "setting": "[14]", "result": 5.1, "unit": "nM"}, {"measurement": "half-life", "setting": "[15]", "result": 2, "unit": "h"}, {"measurement": "half-life", "setting": "[16]", "result": 1.7, "unit": "h"}, {"measurement": "AUC(0-t) at 4 h", "setting": "[17]", "result": 0.066, "unit": "µM·h"}, {"measurement": "Tmax", "setting": "[18]", "result": 1, "unit": "h"}, {"measurement": "clearance", "setting": "[19]", "result": 4.83, "unit": "mL/min/kg"}, {"measurement": "inhibition", "setting": "[20]", "result": "Dose-dependent effect"}, {"measurement": "Tmax", "setting": "[21]", "result": 0.5, "unit": "h"}, {"measurement": "Cmax/dose", "setting": "[22]", "result": 1.9, "unit": "µM·kg/mg"}, {"measurement": "AUC/dose", "setting": "[23]", "result": 0.073, "unit": "µM·kg·h/mg"}, {"measurement": "Time", "setting": "[24]", "result": ">=4 hr"}, {"measurement": "Time", "setting": "[25]", "result": 8, "unit": "h"}, {"measurement": "Time", "setting": "[26]", "result": 8, "unit": "h"}, {"measurement": "AUC/dose", "setting": "[27]", "result": 0.12, "unit": "µM·kg·h/mg"}, {"measurement": "half-life", "setting": "[28]", "result": 2.3, "unit": "h"}, {"measurement": "Tmax", "setting": "[29]", "result": 4.98, "unit": "min"}, {"measurement": "half-life", "setting": "[30]", "result": 0.7, "unit": "h"}, {"measurement": "AUC/dose", "setting": "[31]", "result": 70, "unit": "µM·kg·h/mg"}, {"measurement": "AUC/dose", "setting": "[32]", "result": 3.6, "unit": "µM·kg·h/mg"}, {"measurement": "Cmax/dose", "setting": "[33]", "result": 0.25, "unit": "µM·kg/mg"}, {"measurement": "AUC/dose", "setting": "[34]", "result": 2.6, "unit": "µM·kg·h/mg"}, {"measurement": "AUC/dose", "setting": "[35]", "result": 0.066, "unit": "µM·kg·h/mg"}, {"measurement": "AUC/dose", "setting": "[36]", "result": 5.3, "unit": "µM·kg·h/mg"}, {"measurement": "half-life", "setting": "[37]", "result": 1.7, "unit": "h"}]}
